Assay outcomes (PubChem)
Only some compounds are listed: those with a hit (about 1.9% of all), similar ones and a draw of the others.
Rad51 HR inh: blocks human Rad51 in homologous recombination. hRad51 DNA strand exchange, fluorescence dequenching. inhibition, % at 10 µM. 0.085% of 200,000 active. AID 1385;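 active = inhibition above 40% at the single screening dose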;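 note: 0% = DMSO control wells and 100% = blanks with heterologous ssDNA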
Target sequence (Q06609 whole entry, looked up): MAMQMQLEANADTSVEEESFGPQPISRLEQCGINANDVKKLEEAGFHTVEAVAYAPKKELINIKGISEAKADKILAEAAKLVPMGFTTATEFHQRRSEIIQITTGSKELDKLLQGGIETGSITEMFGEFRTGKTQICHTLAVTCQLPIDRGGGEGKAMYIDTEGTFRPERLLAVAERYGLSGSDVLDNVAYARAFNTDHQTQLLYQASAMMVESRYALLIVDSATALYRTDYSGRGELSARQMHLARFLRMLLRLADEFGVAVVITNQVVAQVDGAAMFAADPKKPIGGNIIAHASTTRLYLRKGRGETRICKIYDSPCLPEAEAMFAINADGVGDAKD
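Test system – preformed human Rad51 ssDNA filaments · Reagent – Donor/quencher-labelled 47-bp dsDNA substrate · Incubation – 37 °C 15-min filament assembly, 30-min compound preincubation, 15-min exchange · Signal – FRET fluorescence dequenching, excitation 485 nm, emission 520 nm · Read-out – percent inhibition from fluorescence, normalised to plate control and blank means · Benchmarks – plate control and blank wells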
HIF activator: HIF pathway transcriptional activation. activation, % at 7.5 µM (by protocol). 0.32% of 300,000 active. U2OS HRE-luciferase reporter, luminescence; normalized: DMSO 0%, desferrioxamine 100%. AID 1910;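 active = mean activation of at least 10% of the iron chelator positive control signal, with at least half of replicates also reaching 10%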
FXN GAA850 act: activators of GAA850 frataxin (FXN) promoter. 0.56% of 360,000 active. activation, % at 6 µM. HEK293 lucGAA850 FXN promoter luciferase reporter, 24 h; percent of 10 µM SAHA response. AID 540364;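 active = activation above the average of all compounds screened plus 3 SD, cutoff fixed separately per campaign, cut at about 7.5% in these data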;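 note: 0% = DMSO wells and 100% = 10 µM SAHA wells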
H9c2 TAG inh: inhibitors of triacylglycerol accumulation; H9c2 cells, Nile Red lipid (TAG) fluorescence; cells loaded with 200 µM oleic acid; inhibition, % at 12.5 µM; 0.66% of 230,000 active; AID 651582;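 active = pattern-corrected inhibition of lipid staining of at least 50% with the nuclear-stain viability signal not falling by more than 50%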;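 note: 0% = DMSO wells and 100% = triacsin C control wells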
ABHD5 PLIN5 PPI: ABHD5-PLIN5 protein interaction inhibition. Q00G26+Q8WTS1. Split G. princeps luciferase complementation, luminescence, 4 h. inhibition, % at 4 µM. 0.78% of 360,000 active. AID 602281;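 active = inhibition above the mean inhibition across every tested compound plus 3 SD, cut at about 22% in these data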;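 note: 0% = DMSO only wells and the 100% control is not disclosed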
Hsp70 activator: transcriptional activators of Hsp70 | HeLa Hsp70 promoter luciferase reporter, luminescence; scaled: vehicle 0, proteasome-inhibitor control 100% | activation, % at 10 µM | 0.04% of 200,000 active;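 active = activation above the mean across all tested compounds plus 3 SD, cutoff set per campaign, cut at about 5.5% in these data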;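 note: 100% = MG132 at 30 µM as the positive control and 0% = DMSO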
Active calls of the source: *; i = inactive; . = no result given.

SMILES | Rad51 HR inh | HIF activator | FXN GAA850 act | H9c2 TAG inh | ABHD5 PLIN5 PPI | Hsp70 activator
COCC(=O)Nc1c(C(=O)Nc2cccc(OC)c2)oc2ccccc12 | -3.1 | 4.0 | 3.6 | . | 10.0 | -0.2
C=CCN1C(=O)/C(=C/N(C)C)S/C1=N\S(=O)(=O)c1cccs1 | . | . | 0.5 | 0.0 | -10.1 | .
Cn1nnnc1N=N/C(=N/Nc1ccccc1)c1ccccc1 | 20.5 | 181.9* | -11.0 | 71.5* | 1.2 | .
Cc1cc(Br)cn2c(Cc3ccccc3)c(-c3cccc(Cl)c3)nc12 | . | . | . | . | -3.0 | .
O=C(CSCC(=O)Nc1ccccc1)N/N=C/c1c(O)ccc2ccccc12 | . | 70.7* | -1.5 | . | 3.1 | -0.4
CCN(CC)CCNC(=O)c1cc2c(-c3ccc(Cl)cc3)nn(C)c2s1 | -0.3 | . | -1.0 | 65.1* | 15.6 | 0.3
CN(c1ccccc1)S(=O)(=O)c1cccc(NS(=O)(=O)c2ccc(/C=C/C(=O)O)cc2)c1 | 0.6 | -0.4 | 0.4 | -9.4 | 0.2 | -0.4
CC(C)(C)OC(=O)N[C@@H](Cc1ccccc1)c1nnc(S(=O)(=O)Cc2cccc(F)c2)o1 | -3.1 | -1.8 | . | . | . | -0.1
C=CCOc1c(OC)cc(/C=N/Nc2cccc(C(=O)O)c2)c(Br)c1Br | -8.0 | 2.8 | 5.8 | 56.6* | -1.2 | -0.3
COc1ccc(C(CCN2CCOCC2)c2c(OC)cc(OC)c3c(C)cc(=O)oc23)cc1 (stereo unspecified) | -3.4 | -0.2 | 1.0 | 9.0 | -1.9 | .
COc1ccc(Nc2cc(C)nc(NCc3ccccc3)n2)cc1 | -0.5 | -0.3 | 0.3 | 2.5 | 22.2* | .
CN(CC(=O)Nc1ccccc1Oc1ccccc1)Cc1ccccc1F | -8.0 | 129.3* | 2.1 | . | -12.8 | -0.1
CCCN1C(=O)S/C(=C\c2ccc(N3CCOCC3)cc2C)C1=O | 2.9 | . | . | . | . | -0.3
O=[N+]([O-])c1cc(S(=O)(=O)Nc2ccccc2)ccc1N1CCN(c2ccc(O)cc2)CC1 | 16.8 | -0.2 | -1.4 | . | 13.9 | -0.4
CCOc1ccc(S(=O)(=O)Nc2cc(S(=O)(=O)N3CCOCC3)ccc2OC)cc1 | . | . | -2.1 | 15.1 | 2.1 | .
O=C1OCc2cc(NC(=O)C34CC5CC(CC(C5)C3)C4)ccc21 | 2.0 | 827.8* | 0.8 | -0.4 | -2.3 | 0.0
Cc1oc(-c2ccc(Cl)cc2)nc1CS(=O)CC(=O)NCCN1CCCCCC1 (stereo unspecified) | . | 109.1* | -0.4 | . | -1.6 | .
CCOc1cccc2sc(N(CCCN(C)C)C(=O)c3ccc(S(=O)(=O)N(CC)Cc4ccccc4)cc3)nc12 | . | -0.7 | -2.6 | 8.1 | 22.6* | .
CCc1ccc(OCc2cccc(C(=O)N/N=C\c3cnn(C)c3C)c2)cc1 | . | 0.3 | 3.4 | -8.1 | 1.1 | .
Cc1ccc(C(CC(=O)O)C2CCOC(C)(C)C2)cc1 (stereo unspecified) | -15.7 | 41.7* | -0.5 | . | 1.4 | -0.3
CCN(C(=O)CSc1nc2ccc([N+](=O)[O-])cc2s1)c1c(N)n(Cc2ccccc2)c(=O)[nH]c1=O | . | . | -2.1 | 19.0 | 3.4 | .
COc1cccc(/C=N/Nc2ncnc3c2ncn3Cc2ccccc2)c1O | 12.2 | 67.7* | -5.0 | -9.4 | 2.5 | -0.2
CCOC(=O)c1cc(NC(=O)Nc2ccccn2)c(C)nc1C | 2.9 | 0.3 | 2.4 | . | 3.0 | 0.1
CCOc1cc(/C=N\NC(=O)c2ccc(NC(=O)C(C)(C)C)cc2)ccc1OC(=O)c1ccc(C)cc1 | -3.5 | -2.3 | -1.1 | 25.8 | -2.5 | -0.1
Cc1ccc(/C=N\Nc2nc3ccc(Cl)cc3[nH]2)o1 | -3.6 | 12.6* | 2.2 | 0.2 | -3.0 | -0.2
SMILES | Rad51 HR inh | HIF activator | FXN GAA850 act | H9c2 TAG inh | ABHD5 PLIN5 PPI | Hsp70 activator
CN(C)CCCNc1nc2cc(-c3ccc(F)cc3)sc2c(=O)n1C | . | . | 0.4 | 23.6 | 7.4 | .
CCOC(=O)c1ccc(NC2=CC(=O)C(=O)c3ccccc32)cc1 | -2.4 | 2.5 | -0.3 | 80.1* | -6.4 | -0.1
Cc1ccc(CNC(=O)C(=O)NCC2OCCN2S(=O)(=O)c2ccc(Br)cc2)cc1 (stereo unspecified) | . | -0.3 | -0.1 | 18.2 | 6.4 | .
Cc1ccc(Nc2c(-c3ccccn3)nc3cccc(C)n23)cc1 | -3.8 | 56.3* | 0.5 | 41.4 | 2.6 | -0.2
CCOC(=O)c1cc2c(=O)n3ccccc3nc2n(Cc2ccc(Cl)cc2)c1=N | . | . | -0.2 | 12.3 | -1.0 | .
C#Cc1ccc(CN2CCCC(C(=O)Nc3ccccc3Oc3cccnc3)C2)cc1 (stereo unspecified) | . | -0.4 | -1.6 | . | -3.2 | .
CCCCn1c(/C=C/c2ccco2)nc2ccccc21 | -44.1 | -0.6 | 0.4 | . | -6.7 | -0.5
COc1ccc(/C=C/C(=O)c2ccc([N+](=O)[O-])o2)cc1OC | . | 1.4 | . | . | . | .
N#CNC(=Nc1ccccc1)SCc1ccc(C(=O)O)cc1 | 1.4 | 0.1 | 3.8 | 4.5 | -0.8 | -0.1
Cc1ccc(C2=NS(=O)(=O)N(C)C(C(=O)NC3CCCC3)=C2)cc1 | . | 31.0* | -0.6 | -0.9 | 2.6 | .
Cc1cc([N+](=O)[O-])cc(/C=N/n2c(C)nc3ccccc3c2=O)c1O | 5.1 | 1.4 | -1.9 | 6.4 | -2.5 | .
NC(=O)NC(=O)COC(=O)c1cccc(S(=O)(=O)N2CCCCCC2)c1 | 45.9* | -0.1 | 2.2 | 0.1 | -4.6 | .
CCCCN(C=O)c1c(CC)nc2c(OCC(=O)c3ccc(F)cc3)cccn12 | . | . | -0.1 | -27.0 | 3.7 | .
Cc1cc(C)c2c(N)c3ccccc3nc2n1 | 4.0 | 19.8* | -4.0 | 54.9* | -5.3 | 0.4
Cc1nc(NCC(c2ccccc2)N(C)C)c2c(C)c(C)sc2n1 (stereo unspecified) | . | 1.1 | -1.5 | . | 2.6 | .
COc1ccc2c(c1)-c1nc(/N=C/c3ccc(O)c(OC)c3)sc1CC2 | -5.8 | . | 3.7 | -2.6 | -2.2 | -0.2
Cc1ccc(S(=O)(=O)N2C[C@H]3[C@H]4C(=O)N(Cc5ccccc5)C(=O)[C@H]4CC(=O)[C@H]3[C@@H]2c2cccc3ccccc23)cc1 | . | . | . | . | -6.7 | .
O=C(CC1SC(N2CCCC2)=NC1=O)Nc1ccc(C(=O)Nc2ncccc2O)cc1 (stereo unspecified) | . | 20.4* | 5.5 | -23.3 | -15.9 | .
CCNc1nc(Cl)nc(NNC(=O)C(C)Oc2ccccc2)n1 (stereo unspecified) | -10.3 | 236.0* | 3.0 | . | 7.2 | -0.3
CC(=O)c1cccc(NC(=S)NC(=O)c2ccc(C)cc2Cl)c1 | 4.0 | 1.0 | 3.4 | . | -0.2 | -0.2
CCOC(=O)C1=C(C)N(c2ccccc2)C(=O)/C1=C\c1ccco1 | 6.3 | -0.2 | 4.3 | . | 5.9 | -0.3
COc1ccc(-c2cc3cc(OC)c(OC)cc3c(C)n2)cc1 | -6.8 | 1.7 | 5.0 | 17.1 | 5.9 | .
COc1ccc2c(c1)c(/C=N/Nc1nc3ccccc3[nH]1)c(C)n2C | 10.6 | 1.3 | -1.9 | 50.4* | 14.1 | .
